# Measurements gathered from unrelated publications.
# Each line is one published result; the experiments were not run side by side.
# Target: Interferon-induced, double-stranded RNA-activated protein kinase (EIF2AK2, Homo sapiens, UniProt P19525)
SMILES,test,test system,conditions,measurement,value
c1ccc(CNc2nc(N3CCOc4ccccc43)nc3c2CCCC3)cc1,"target engagement in cells, inhibitor, chemoproteomics",,20 mM,inhibition,-5.4%
CC(C)CC(=O)N1CCc2nc(-c3ccc(Br)cc3)nc(N(C)Cc3ccccc3)c2C1,"cell-free assay, competition with immobilised ligand",,0.1 µM,remaining binding,100%
Cc1cnc(NC2CCOCC2)nc1-n1cnc(C(=O)NC(CN)c2cc(F)cc(Cl)c2)c1 (centres unmarked),"enzyme activity, inhibitor, radiometric",,1 µM,remaining activity,39%
CNc1cc(Oc2cc(C(=O)Nc3cc(N4CCN(C)CC4)cc(C(F)(F)F)c3)ccc2C)ncn1,"target engagement in cells, inhibitor, chemoproteomics",Huh-7,1 µM,inhibition,-13%
CN1CC(Oc2cnc(C#N)cc2-c2ccn3nc(NC(=O)C4CC4)cc3c2)C1,"enzyme activity, inhibitor",,1 µM,inhibition,14%
Cc1cc(NC(=O)c2cccc3cc(-c4cccc5[nH]nc(N)c45)ccc23)ccc1F,"enzyme activity, inhibitor",,0.1 µM,activity vs control,106%
CCCCNc1ncc2c(-c3ccc(F)cc3)nn(C[C@H]3CC[C@H](N)CC3)c2n1,"target engagement in cells, inhibitor, chemoproteomics",,20 mM,inhibition,8.5%
Cc1ccc(NC(=O)c2ccc(C)c(C(F)(F)F)c2)cc1C#Cc1nn(C2CCC(O)CC2)c2ncnc(N)c12 (centres unmarked),cell-free assay,,10 µM,remaining signal,75%
CC(C)(C)c1nc(-c2cccc(NS(=O)(=O)c3c(F)cccc3F)c2F)c(-c2ccnc(N)n2)s1,"enzyme activity, inhibitor, radiometric",,1 µM,remaining activity,95%
Cc1nc(N2CC[C@@H](O)C2)ncc1-c1cc(C(F)(F)F)cc2[nH]ncc12,"binding, competition with immobilised ligand",,1 µM,remaining binding,100%
Cc1ccc(C(=O)NCc2ccsc2)cc1C#Cc1cn(C(C)C)c2ncnc(N)c12,"enzyme activity, inhibitor",,1 µM,activity vs control,97%
Nc1ncnc2occ(-c3ccc(NC(=O)Nc4cc(C(F)(F)F)ccc4F)cc3)c12,"cell-free assay, inhibitor",,20 µM,remaining signal,54%
CC/C(=N\NC(=O)NCc1cccc(O)c1)c1ccc(O)c(C)c1O,"enzyme activity, inhibitor",,0.1 µM,inhibition,8.7%
C[C@H]1CCN(c2nccc(-c3cnn4ncccc34)n2)C1,binding,,1 µM,remaining binding,100%
Cc1ccc(C(=O)Nc2ccc(CN3CCN(C)CC3)c(C(F)(F)F)c2)cc1C#Cc1cnc2cccnn12,"enzyme activity, inhibitor",,23.5 nM,remaining activity,100%
CC(C)(C)c1nc2c(s1)c1nc(N)ncc1c1ccc(NS(=O)(=O)c3c(F)cccc3F)c(F)c12,"enzyme activity, inhibitor, radiometric",,1 µM,remaining activity,93%
N#Cc1ccc(Nc2ccc3[nH]c(=O)[nH]c3c2)c(Cl)c1,"cell-free assay, competition with immobilised ligand",,1 µM,remaining binding,57%
